Screening data deposited in PubChem BioAssay by Broad Institute.
INS-1E GSIS act: GLuc luminescence reporter in INS-1E cells, primary screen for activators of glucose-dependent secretion of insulin; AID 743287, 2014; activation, % at 16.6 µM; INS-1E GLuc reporter insulin secretion, 2-3 h; actives 0.61% (n = 370,000);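 active = lowest replicate activation of at least 40%, so every replicate reaches that level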;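 also: 0% = median of neutral control wells and 100% = median of IBMX positive control wells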
ERp5 inh: inhibitors of ERp5-driven insulin aggregation, primary screen, biochemical, turbidity, absorbance 650 nm, single point; 90 min; AID 651711, 2012; actives 0.05% (n = 350,000); inhibition, % at 9.99 µM;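 active = mean replicate inhibition above about 25%, with every replicate also reaching it, limit read from the data, passing the limit was not always enough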
S100A4 inh HTS: inhibitors of S100A4-myosin IIA peptide binding, primary screen, biochemical, fluorescence polarization, TAMRA-MyoIIA peptide; Protein S100-A4 (Homo sapiens), P26447; inhibition, % at 10.7 µM; actives 0.14% (n = 360,000); AID 652163, 2013;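 active = mean inhibition of at least 70% across replicates, with every replicate also reaching that level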
Target sequence (P26447 whole entry, looked up): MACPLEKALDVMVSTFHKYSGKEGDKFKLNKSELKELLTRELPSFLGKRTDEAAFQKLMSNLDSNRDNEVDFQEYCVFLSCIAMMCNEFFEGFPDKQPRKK
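Test system – S100A4 monomer (human) · Compound – single-point compound testing · Schedule – 5 min incubation before reading · Probe or stimulus – TAMRA-labelled myosin IIA heavy-chain peptide probe, 5 nM · Benchmarks – neutral control DMSO, positive control TFP · Medium – Calcium-containing HEPES buffer, pH 7.2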
SIRT5 block: SIRT5 desuccinylase inhibitors, primary screen, biochemical, fluorescence imaging, single point, set 5 | Purified SirT5, succinyl-peptide AMC, trypsin-coupled fluorescence | inhibition, % at 15 µM | actives 1.1% (n = 330,000) | AID 652115, 2013; in the data active = inhibition above about 15%
Target sequence (Q9NXA8 whole entry, looked up): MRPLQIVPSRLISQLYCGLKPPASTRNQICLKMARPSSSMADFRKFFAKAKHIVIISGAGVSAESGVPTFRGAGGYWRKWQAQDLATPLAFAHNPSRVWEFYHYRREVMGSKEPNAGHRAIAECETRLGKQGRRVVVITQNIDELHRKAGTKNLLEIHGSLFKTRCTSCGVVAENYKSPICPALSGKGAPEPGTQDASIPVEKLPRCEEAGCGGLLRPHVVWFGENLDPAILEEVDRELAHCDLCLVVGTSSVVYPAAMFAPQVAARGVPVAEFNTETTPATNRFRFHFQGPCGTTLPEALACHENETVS
PDI inh: inhibitors of human PDI, primary screen, biochemical, turbidity, single point, plate reader; PDI insulin aggregation turbidity, A650, 90 min; actives 0.052% (n = 350,000); inhibition, % at 10 µM; Protein disulfide-isomerase (Homo sapiens), P07237;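 active = mean inhibition across replicates of 30% or more, whatever share of single replicates reach that level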
* hit, by the source's call; nt = no result given; ! = not active in a repeat. Rows were chosen to be rich in hits. Some 1.5% of all compounds tested hit in one or more screens of this group.

SMILES	INS-1E GSIS act	ERp5 inh	S100A4 inh HTS	SIRT5 block	PDI inh
CC1=C(C(=O)N2CCOCC2)CC(CC(=O)NCCCN(C)C)C(=O)N1CCCN1CCCC1=O (stereo not drawn)	40.9*	8.3	12.7	nt	nt
COc1ccc(S(=O)(=O)Nc2ccc3c(c2)CC(=O)N([C@@H](C)CO)C[C@@H](C)[C@@H](CN(C)S(=O)(=O)c2ccccc2)O3)cc1	-8.5	nt	nt	nt	nt
O=C(NC1CCCC1)[C@H]1[C@H](CO)[C@H]2Cn3c(ccc(C4=CCCC4)c3=O)[C@@H]1N2CC1CC1	-6.6	-5.4	-20.4	-7.7	nt
Cc1cccc(N/C=C(\[N+](=O)[O-])S(=O)(=O)c2ccccc2)c1	7.9	-0.1	-6.2	39.5*	-1.0
O=C(C[C@@H]1C[C@H]2c3cc(NS(=O)(=O)c4ccccc4)ccc3O[C@H]2[C@H](CO)O1)NC1CCCCC1	-29.2	35.0*	17.7	0.7	nt
C[C@@H]1CN([C@@H](C)CO)C(=O)c2cccc(NC(=O)C3CCOCC3)c2O[C@@H]1CN(C)Cc1ccc(C(=O)Nc2ccccc2N)cc1	38.4	2.4	79.4*	-0.6	nt
CCCNC(=O)N1CC2(C1)[C@H](c1ccccc1)[C@H](CO)N2C(=O)c1ccncc1	1.6	-1.8	0.7	-4.0	nt
O=C(C[C@H]1CC[C@H]2[C@@H](COC[C@H](O)CN2C(=O)Nc2ccc(F)cc2)O1)NCCc1ccccc1	-9.5	-3.3	-4.9	1.8	nt
COc1ccc(NC(=O)Nc2ccc3c(c2)C(=O)N([C@H](C)CO)C[C@@H](C)[C@@H](CN(C)C(=O)C2CCCCC2)OCCCC[C@H](C)O3)cc1	-16.0	-3.5	-4.0	16.8*!	4.3
CSc1nc(NC(C)C)nc(N2CCOCC2)n1	115.9*	nt	nt	nt	-9.0
Cc1cc(-n2c(SCC(=O)Nc3ccc(Br)cc3)nc3n[nH]c(C)c3c2=N)ccc1Cl	1.9	nt	0.3	-3.6	-6.3
CCC(=O)Nc1ccc2c(c1)OC[C@H](C)N(C(=O)Cc1ccccn1)C[C@H](C)[C@H](OC)CN(C)C2=O	-7.8	3.4	-1.8	0.5	nt
O=C(Nc1ccccc1C(=O)N1CCOCC1)c1cc2ccccc2o1	-1.6	-3.4	-5.6	29.9*	4.5
CNC[C@@H]1Oc2ncc(C#Cc3cccc(OC)c3)cc2C(=O)N([C@@H](C)CO)C[C@@H]1C	-5.5	-3.7	-6.5	-13.1	nt
CCOc1ccccc1NC(=O)CN1c2cccc3cccc(c23)S1(=O)=O	4.2	-0.9	-5.7	18.5*	-5.4
COc1cccc(/C=C(\C#N)c2nc3ccccc3[nH]2)c1OCC(=O)O	-5.6	-0.7	-7.7	102.2*	5.7
COc1cccc(/C=C2\SC(=O)N(CCC(=O)NNC(=O)c3ccccc3Cl)C2=O)c1	97.1*	nt	nt	nt	-6.7
CC(=O)N1CCc2c(sc(NC(=O)C3COc4ccccc4O3)c2C(N)=O)C1 (stereo not drawn)	-5.8	-19.2	9.3	2.3	0.1
C[C@@H]1CN([C@H](C)CO)C(=O)Cc2cc(NS(=O)(=O)c3cccs3)ccc2O[C@H]1CN(C)S(=O)(=O)c1cn(C)cn1	-2.9	-0.2	-4.1	6.3	nt
COC(=O)c1ccc(CN2CC(=O)N3[C@@H](CO)[C@@H](c4ccc(-c5ccccc5F)cc4)[C@@H]3C2)cc1	-20.2	-2.1	-10.8	-2.0	nt
COc1ccc(S(=O)(=O)N2CCCCN3[C@H](CO)[C@H](c4ccc(C#CCC(C)C)cc4)[C@H]3C2)cc1	-9.5	nt	nt	nt	nt
COc1ccc(C(=O)C2CCCN(Cc3cccn3-c3nccs3)C2)cc1OC (stereo not drawn)	80.8*	-2.6	-9.2	12.4	2.6
